Results taken from ChEMBL document CHEMBL3616446, “Structure activity optimization of 6H-pyrrolo[2,3-e][1,2,4]triazolo[4,3-a]pyrazines as Jak1 kinase inhibitors” (Bioorg Med Chem Lett, 2015).

Experiments:
UT7 = assay: Selectivity ratio for inhibition of JAK2 in human UT7 cells to inhibition of JAK1 in human TF1 cells; type: cell-based
How it was run: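 Cell-based pSTAT read-outs. Jak1: IL-6-stimulated pSTAT3 in TF-1 cells. Jak2: Epo-stimulated pSTAT5 in UT-7 cells. Full-length endogenous Jak at cellular ATP levels. Run in 96-well format, some in 384-well. Ratio = Jak2 cellular value / Jak1 cellular value.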

[1] = Plasma clearance in Sprague-Dawley rat at 5 mg/kg, iv; type: ADME, organism-based
[2] = Metabolic stability in Sprague-Dawley rat microsomes assessed as compound remaining at 1 uM measured at 25 mins; type: ADME, Microsome; details: read-out: Stability
How it was run: (§1)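 Microsomes at 0.25 mg protein with 1 mM NADPH and 1 µM compound, incubated 25 min at 37 °C; % parent remaining at 25 min. Rat: pooled male SD microsomes. Human: pooled male/female microsomes.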

[3] = Cmax in Sprague-Dawley rat at 10 mg/kg, po; type: ADME, organism-based; parameters: dose 10 mg/kg, route oral; details: in vivo
Rattus norvegicus = assay: Antiinflammatory activity in Lewis rat assessed as inhibition of concanavalin A-induced IFNgamma production administered 30 mins prior to concanavalin A challenge measured at 4 hrs by ELISA; type: functional; parameters: concentration or dose not given beside the values
[4] = Metabolic stability in human microsomes assessed as compound remaining at 1 uM measured at 25 mins; type: ADME, Microsome; details: read-out: Stability; how it was run: as §1
[5] = Oral bioavailability in Sprague-Dawley rat at 10 mg/kg; type: ADME, organism-based; details: in vivo
[6] = AUC (0 to infinity) in Sprague-Dawley rat at 10 mg/kg, po; type: ADME, organism-based; parameters: dose 10 mg/kg, time infinity, route oral; details: in vivo

| SMILES | clearance [1] [mL/min/kg] | remaining at 25 min, 1 µM [2] [%] | Cmax [3] [ng/mL] | remaining at 25 min, 1 µM [4] [%] | bioavailability [5] [%] | AUC(0-inf) [6] [ng·h/mL] | Selectivity ratio (UT7) | inhibition (INH) (Rattus norvegicus) [%] |
| --- | --- | --- | --- | --- | --- | --- | --- | --- |
| O=S(=O)(N[C@H]1CC[C@@H](c2nnc3cnc4[nH]ccc4n23)C1)C1CCCCC1 | – | – | – | – | – | – | > 75 | – |
| O=S(=O)(N[C@@H]1CCC[C@@H](c2nnc3cnc4[nH]ccc4n23)C1)C1CC1 (racemic) | – | – | – | – | – | – | > 10 | – |
| CCCS(=O)(=O)N[C@H]1CC[C@@H](c2nnc3cnc4[nH]ccc4n23)C1 | – | – | – | – | – | – | > 20 | – |
| CCS(=O)(=O)N[C@H]1CC[C@@H](c2nnc3cnc4[nH]ccc4n23)C1 | – | 100 | – | – | – | – | 101 | – |
| O=S(=O)(N[C@H]1CC[C@@H](c2nnc3cnc4[nH]ccc4n23)C1)C1CC1 | 48.3 | 98 | 230 | 100 | 29 | 1100 | 17 | 55 |
| O=S(=O)(N[C@]12CC[C@](c3nnc4cnc5[nH]ccc5n43)(CC1)CC2)C1CC1 | 51.7 | – | 60 | – | 13 | 410 | 225 | 31 |
| CS(=O)(=O)N[C@H]1CC[C@@H](c2nnc3cnc4[nH]ccc4n23)C1 | – | – | – | – | – | – | 34 | – |
| c1cc2c(ncc3nnc(C4CCCCC4)n32)[nH]1 | – | – | 170 | – | – | 280 | – | – |
| COc1ccc(S(=O)(=O)N[C@H]2CC[C@@H](c3nnc4cnc5[nH]ccc5n34)C2)cc1 | – | 61 | – | 35 | – | – | 26 | – |
| O=S(=O)(N[C@H]1CC[C@H](c2nnc3cnc4[nH]ccc4n32)CC1)C1CC1 | – | – | – | – | – | – | > 20 | – |

Now from value to compound, other results behind:

| clearance [1] [mL/min/kg] | remaining at 25 min, 1 µM [2] [%] | Cmax [3] [ng/mL] | remaining at 25 min, 1 µM [4] [%] | bioavailability [5] [%] | AUC(0-inf) [6] [ng·h/mL] | SMILES | Selectivity ratio (UT7) | inhibition (INH) (Rattus norvegicus) [%] |
| --- | --- | --- | --- | --- | --- | --- | --- | --- |
| 41.7 | 80 | 310 | 85 | 32 | 860 | O=S(=O)(N[C@H]1CC[C@@H](c2nnc3cnc4[nH]ccc4n23)C1)C1CCC1 | 227 | 40 |
| – | 6 | – | 8 | – | – | O=S(=O)(N[C@H]1CC[C@@H](c2nnc3cnc4[nH]ccc4n23)C1)c1cccc(Cl)c1 | 54 | – |
| – | 31 | – | 42 | – | – | O=S(=O)(N[C@H]1CC[C@@H](c2nnc3cnc4[nH]ccc4n23)C1)c1ccccc1 | 34 | – |
| – | 68 | – | 90 | – | – | O=S(=O)(N[C@H]1CC[C@@H](c2nnc3cnc4[nH]ccc4n23)C1)C1CCCC1 | 100 | – |
| – | – | 10 | – | – | 50 | O=S(=O)(N[C@H]1CCC[C@@H](c2nnc3cnc4[nH]ccc4n23)C1)C1CC1 (racemic) | 9 | 0 |
